Source: ChEMBL document CHEMBL1147096, “Activities of DL-alpha-difluoromethylarginine and polyamine analogues against Cryptosporidium parvum infection in a T-cell receptor alpha-deficient mouse model” (2007)
Active and inactive are the calls of the source. The calls are words filed in the database; no cut-off is given here.

Experiments:
Cryptosporidium parvum [1] = test: Anticryptosporidial activity against Cryptosporidium parvum infected TCR alpha deficient-mouse assessed as prevention of oocyst shedding at 20 mg/kg/day after 7 days; format: functional
How it was run: (§1)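 Seven-day-old TCR-α-deficient mice were gavaged with 2 × 10^4 oocysts, and infection was confirmed in feces one week later. Treatment ran for 7 days: 20 or 134 mg/kg once daily, or 16 mg/kg twice daily. Controls received PBS. Seven days after treatment, fecal smears were stained with carbol fuchsin and scored for oocysts (×400). Ileal and cecal H&E sections were scored 0–2. Shedding was compared by Fisher's exact test.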

Cryptosporidium parvum [2] = test: Effect on infection of HCT8 cells by Cryptosporidium parvum […] isolated from mouse treated with 134 mg/kg/day for 7 days assessed as viability of […]; format: functional, organism-based
How it was run: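 Oocysts were recovered from TCR-α-deficient mice that had been infected, then treated with 134 mg/kg once daily for 7 days. Viability was judged by whether the oocysts could establish infection in an HCT-8 cell monolayer in vitro.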

Cryptosporidium parvum [3] = test: Prevention of Cryptosporidium parvum infection in TCR alpha deficient-mouse pretreated with 50 mg/kg/day, po for 2 days prior to oocyst infection and continued for 5 days; format: functional, organism-based
How it was run: (§2)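 Suckling TCR-α-deficient mice (6–8 per group) were treated once daily for 2 days, challenged with 2 × 10^4 oocysts, and treated for 5 more days at the same dose (20 or 50 mg/kg). Controls received PBS. Fecal oocyst shedding was checked 10 days after treatment by carbol fuchsin smear. Ileal and cecal H&E sections were scored 0–2 and analyzed by Fisher's exact test and ANOVA.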

Cryptosporidium parvum [4] = test: Anticryptosporidial activity against Cryptosporidium parvum infected TCR alpha deficient-mouse assessed as prevention of oocyst shedding at 134 mg/kg/day after 7 days; format: functional; how it was run: as §1
Mus musculus [5] = test: Activity of intestinal epithelial SSAT in Swiss-Webster mouse at 0.2 mg, ip after 48 hrs; format: functional
How it was run: (§3)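 Intestinal homogenates came from Swiss-Webster mice given CGC-11157 once daily (20 mg/kg p.o. or 2 mg/kg i.p.) and killed at 48, 72 or 96 h. SSAT was measured as [1-14C]acetyl-CoA incorporation into monoacetylspermine in Bicine (pH 8.0), with 16.5 μM labeled plus 1 mM acetyl-CoA, 2 mM spermine and 100 μg protein, 60 min at 37°C. Products were bound on cellulose phosphate discs and counted. Results are in nmol/min/mg protein ± SD.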

Mus musculus [6] = test: Activity of intestinal epithelial SSAT in Swiss-Webster mouse at […], ip after 72 hrs; format: functional; how it was run: as §3
Mus musculus [7] = test: Activity of intestinal epithelial SSAT in Swiss-Webster mouse at […], ip after 96 hrs; format: functional; how it was run: as §3
Mus musculus [8] = test: Activity of intestinal epithelial ODC in Swiss-Webster mouse at 0.2 mg, ip after 48 hrs; format: functional
How it was run: (§4)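 Swiss-Webster mice were dosed with CGC-11157 once daily at 20 mg/kg p.o. by feeding needle or 2 mg/kg i.p. They were killed at 48, 72 or 96 h. Intestines were washed in PBS (pH 6.7) and homogenized on ice in 40 mM Tris-HCl (pH 6.7). ODC was measured as 14CO2 trapped from L-[14C]ornithine in 0.2 M acetate (pH 6.5), 60 μM pyridoxal phosphate, 3 mg/ml BSA and 125 μg protein, 30 min at 37°C. Results are in nmol/min/mg protein ± SD.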

Mus musculus [9] = test: Activity of intestinal epithelial ODC in Swiss-Webster mouse at 0.2 mg, ip after 72 hrs; format: functional; how it was run: as §4
Mus musculus [10] = test: Activity of intestinal epithelial ODC in Swiss-Webster mouse at […], ip after 96 hrs; format: functional; how it was run: as §4
Mus musculus [11] = test: Ratio of intestinal epithelial ODC activity to SSAT activity in Swiss-Webster mouse at 0.2 mg, ip after 48 hrs; format: functional
How it was run: (§5)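 The ratio was calculated from ODC (14CO2 release from [14C]ornithine) and SSAT (acetylation of spermine by [14C]acetyl-CoA) specific activities. Both were measured in intestinal homogenates from Swiss-Webster mice dosed once daily with CGC-11157 p.o. or i.p. and sampled at 48, 72 or 96 h.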

Mus musculus [12] = test: Ratio of intestinal epithelial ODC activity to SSAT activity in Swiss-Webster mouse at 0.2 mg, ip after 72 hrs; format: functional; how it was run: as §5
Mus musculus [13] = test: Ratio of intestinal epithelial ODC activity to SSAT activity in Swiss-Webster mouse at 0.2 mg, ip after 96 hrs; format: functional; how it was run: as §5
Mus musculus [14] = test: Ratio of intestinal epithelial ODC activity to SSAT activity in Swiss-Webster mouse at 2 mg, po after 48 hrs; format: functional; how it was run: as §5
Mus musculus [15] = test: Ratio of intestinal epithelial ODC activity to SSAT activity in Swiss-Webster mouse at 2 mg, po after 72 hrs; format: functional; how it was run: as §5
Mus musculus [16] = test: Ratio of intestinal epithelial ODC activity to SSAT activity in Swiss-Webster mouse at 2 mg, po after 96 hrs; format: functional; how it was run: as §5
Cryptosporidium parvum [17] = test: Prevention of Cryptosporidium parvum infection in TCR alpha deficient-mouse pretreated with 20 mg/kgday, po for 2 days prior to oocyst infection and continued for 5 days; format: functional; conditions: dose 20 mg/kg; how it was run: as §2
Cryptosporidium parvum [18] = test: Anticryptosporidial activity against Cryptosporidium parvum infected TCR alpha deficient-mouse assessed as prevention of oocyst shedding at 16 mg/kg twice a day after 7 days; format: functional; how it was run: as §1

## NCCCC(N)(C(=O)O)C(F)F (racemic) [EFLORNITHINE]
Cryptosporidium parvum [1]
  Activity: 33%

## CCNCCCCNCCCCNCCCCNCCCCNC/C=C/CNCCCCNCCCCNCCCCNCCCCNCC
Cryptosporidium parvum [2]
  Activity: inactive

## CCNCCCNC/C=C\CNCCCNCC
Cryptosporidium parvum [3]
  Activity: Active
Cryptosporidium parvum [4]
  Activity: Toxic

## CCNCCCCNCCCCNCCCCNC/C=C\CNCCCCNCCCCNCCCCNCC
Mus musculus [5]
  Activity: 0.081 nmol/mg/min
Mus musculus [6]
  Activity: 0.034 nmol/mg/min
Mus musculus [7]
  Activity: 0.04 nmol/mg/min
Mus musculus [8]
  Activity: 0.079 nmol/mg/min
Mus musculus [9]
  Activity: 0.034 nmol/mg/min
Mus musculus [10]
  Activity: 0.16 nmol/mg/min
Mus musculus [11]
  Ratio: 0.97
Mus musculus [12]
  Ratio: 1
Mus musculus [13]
  Ratio: 4
Mus musculus [14]
  Ratio: 0.99
Mus musculus [15]
  Ratio: 1.55
Mus musculus [16]
  Ratio: 2.9
Cryptosporidium parvum [17]
  Activity: 50%
Cryptosporidium parvum [1]
  Activity: 50%
Cryptosporidium parvum [18]
  Activity: 50%
